From ChEMBL document CHEMBL4229537, “Synthesis and bioactivities evaluation of l-pyroglutamic acid analogues from natural product lead” (Bioorg Med Chem, 2018)
Values after ≈ are worked out from the molar mass of the structure shown.

How the values were obtained:
Phytophthora infestans [1] = test: Antifungal activity against Phytophthora infestans assessed as inhibition of zoospore release at 100 ug/ml after 4 hrs relative to control; assay type: functional
Method in brief: (§1)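 Zoospore release assay: compounds mixed with zoosporangia, held at 4 °C in darkness for 4 h; screened at 100 µg/mL. Solvent negative, azoxystrobin positive control. Release scored once control release reached 90%. Inhibition (%) = (P0−P1)/P0×100. EC50 determined for compounds exceeding 50% inhibition. Means ± SD of three independent experiments.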

Phytophthora infestans [2] = test: Antifungal activity against Phytophthora infestans assessed as inhibition of zoospore release after 4 hrs; assay type: functional, organism-based; method in brief: as §1
Bacillus cereus = test: Antibacterial activity against Bacillus cereus at 2 mg/ml after 4 to 10 hrs by filter paper dispersion method; assay type: functional; conditions: read-out: IZ
Method in brief: (§2)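 Filter paper diffusion method. Activated bacteria suspended in sterile water, mixed into beef extract peptone medium, and 3 mL poured per 9 cm dish. 5 µL of 2 mg/mL compound applied to 6 mm paper discs in three parallels. Fosfomycin as positive control, solvent as negative control. Dried discs placed on medium and incubated 4-10 h at 37°C. Inhibition zone size and transparency recorded by crisscross method.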

Bacillus thuringiensis = test: Antibacterial activity against Bacillus thuringiensis at 2 mg/ml after 4 to 10 hrs by filter paper dispersion method; assay type: functional; conditions: read-out: IZ; method in brief: as §2
Phytophthora infestans [3] = test: Potency index, ratio of azoxystrobin EC50 to test compound EC50 for Phytophthora infestans; assay type: functional
Staphylococcus aureus = test: Antibacterial activity against Staphylococcus aureus at 2 mg/ml after 4 to 10 hrs by filter paper dispersion method; assay type: functional; conditions: read-out: IZ; method in brief: as §2
[4] = test system: Pectobacterium carotovorum; test: Antibacterial activity against Erwinia caratovora at 2 mg/ml after 4 to 10 hrs by filter paper dispersion method; assay type: functional; conditions: read-out: IZ; method in brief: as §2
Ralstonia solanacearum = test: Antibacterial activity against Ralstonia solanacearum at 2 mg/ml after 4 to 10 hrs by filter paper dispersion method; assay type: functional; conditions: read-out: IZ
Phytophthora infestans [5] = test: Antifungal activity against Phytophthora infestans; assay type: functional, organism-based; method in brief: as §1
[6] = test system: Pseudoperonospora cubensis; test: Antifungal activity against Pseudoperonospora cubensis; assay type: functional, organism-based
[7] = Cytotoxicity against LPS-treated mouse BV2 cells assessed as cell viability after 24 hrs by SRB assay relative to control; assay type: cell-based, BV-2; set-up: concentration or dose not given beside the values; conditions: read-out: Activity
Method in brief: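 BV-2 cells pretreated with compound, then exposed to 1 µg/mL LPS for 24 h. Viability measured by SRB assay and expressed as % of control group. Mean ± SD of three independent experiments.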

BV-2 = test: Antiinflammatory activity in mouse BV2 cells assessed as inhibition of LPS-induced nitric oxide production after 24 hrs by Griess assay; assay type: functional, cell-based; conditions: BV-2, 24 h
Method in brief: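 BV-2 microglia plated at 1 × 10^5 cells/mL and grown 24 h. Cells pretreated with compound, then stimulated with 1 µg/mL LPS for another 24 h. Quercetin as positive control. Supernatant mixed with Griess reagent and absorbance read at 540 nm. IC50 reported as mean ± SD of three independent experiments.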

PC-12 = test: Neurotogenic activity in NGF-induced rat PC12 cells assessed as neurite bearing cell levels at 20 uM after 48 hrs by inverted microscopic method (reference value: 0.77 +/- 0.13%); assay type: functional

Work on `CCOC(=O)[C@@H]1CCC(=O)N1` yielded an inhibition at 100 µg/mL (Phytophthora infestans [1]) of 95.8% and an EC50 (Phytophthora infestans [2]) of 15.2 µg/mL (≈ 97 µM).
Work on `CN1CCN(C(=O)[C@@H]2CCC(=O)N2)CC1` yielded a zone of inhibition at 2000 µg/mL (Bacillus cereus) of 7 mm.
For `CCCCNC(=O)[C@@H]1CCC(=O)N1`, the inhibition at 100 µg/mL (Phytophthora infestans [1]) was 17.8% and the zone of inhibition at 2000 µg/mL (Bacillus thuringiensis) was 7.5 mm.
For `O=C1CC[C@@H](C(=O)Oc2ccc(Cl)cc2)N1`, the “Ratio EC50” value (Phytophthora infestans [3]) was 7, the inhibition at 100 µg/mL (Phytophthora infestans [1]) was 98.1% and the EC50 (Phytophthora infestans [2]) was 1.44 µg/mL (≈ 6.01 µM).
Compound `CN(C)C(=O)[C@@H]1CCC(=O)N1` has an inhibition at 100 µg/mL (Phytophthora infestans [1]) of 44.3%.
Work on `O=C1CC[C@@H](C(=O)Nc2ccc(C(F)(F)F)cc2)N1` yielded a zone of inhibition at 2000 µg/mL (Bacillus cereus) of 9.5 mm and a zone of inhibition at 2000 µg/mL (Bacillus thuringiensis) of 13 mm.
With `Nc1ccccc1NC(=O)[C@@H]1CCC(=O)N1` the zone of inhibition at 2000 µg/mL (Bacillus cereus) was 5.5 mm and the zone of inhibition at 2000 µg/mL (Bacillus thuringiensis) was 11.5 mm.
Work on `CC1(C)S[C@@H]2[C@H](NC(=O)Cc3ccccc3)C(=O)N2[C@H]1C(=O)O` [PENICILLIN G SODIUM] yielded a zone of inhibition at 2000 µg/mL (Bacillus cereus) of 25 mm, a zone of inhibition at 2000 µg/mL (Staphylococcus aureus) of 28 mm and a zone of inhibition at 2000 µg/mL [4] of 28 mm. The zone of inhibition at 2000 µg/mL (Bacillus thuringiensis) was 27 mm and the zone of inhibition at 2000 µg/mL (Ralstonia solanacearum) was 24 mm.
Work on `O=C1CC[C@@H](C(=O)Oc2ccccc2Cl)N1` yielded an inhibition at 100 µg/mL (Phytophthora infestans [1]) of 98.4% and an EC50 (Phytophthora infestans [2]) of 14.6 µg/mL (≈ 60.8 µM).
In the case of `O=C1CC[C@@H](C(=O)O)N1` [PIDOLIC ACID], the inhibition at 100 µg/mL (Phytophthora infestans [1]) is reported as 98.8%, the EC50 (Phytophthora infestans [5]) is reported as 9.48 µg/mL (≈ 73.4 µM) and the zone of inhibition at 2000 µg/mL (Bacillus thuringiensis) is reported as 17.5 mm. The EC50 [6] was 10.8 µg/mL (≈ 83.8 µM), the EC50 (Phytophthora infestans [2]) was 7.85 µg/mL (≈ 60.8 µM) and the zone of inhibition at 2000 µg/mL (Ralstonia solanacearum) was 7.5 mm.
Work on `CC(C)OC(=O)[C@@H]1CCC(=O)N1` yielded an inhibition at 100 µg/mL (Phytophthora infestans [1]) of 36.5%.
For `CCCOC(=O)[C@@H]1CCC(=O)N1`, the inhibition at 100 µg/mL (Phytophthora infestans [1]) was 95.1% and the EC50 (Phytophthora infestans [2]) was 12.4 µg/mL (≈ 72.6 µM).
Work on `Cc1ccc(C(C)C)c(OC(=O)[C@@H]2CCC(=O)N2)c1` yielded an inhibition at 100 µg/mL (Phytophthora infestans [1]) of 13.2%.
Compound `Cc1cc(Cl)ccc1OC(=O)[C@@H]1CCC(=O)N1` has an inhibition at 100 µg/mL (Phytophthora infestans [1]) of 39.8%, a viability at 24 h [7] of 91.1% and an IC50 (BV-2) of 19.4 µM.
`O=C1CC[C@@H](C(=O)NCCc2c[nH]c3ccccc23)N1` showed a zone of inhibition at 2000 µg/mL [4] of 15 mm, an inhibition at 100 µg/mL (Phytophthora infestans [1]) of 21.5% and a zone of inhibition at 2000 µg/mL (Bacillus thuringiensis) of 12 mm.
`O=C1CC[C@@H](C(=O)Oc2ccc(O)cc2)N1` [PIDOBENZONE] showed a zone of inhibition at 2000 µg/mL (Bacillus cereus) of 12 mm, a zone of inhibition at 2000 µg/mL (Staphylococcus aureus) of 6 mm and an Activity (PC-12) of 15.443%. It also gave a viability at 24 h [7] of 92.6%, an IC50 (BV-2) of 4.5 µM and a zone of inhibition at 2000 µg/mL (Ralstonia solanacearum) of 7 mm.
With `O=C1CC[C@@H](C(=O)Nc2ccccc2O)N1` the inhibition at 100 µg/mL (Phytophthora infestans [1]) was 33.7%.
With `CCOC(=O)c1ccccc1OC(=O)[C@@H]1CCC(=O)N1` the zone of inhibition at 2000 µg/mL (Staphylococcus aureus) was 6.5 mm, the zone of inhibition at 2000 µg/mL [4] was 11 mm and the inhibition at 100 µg/mL (Phytophthora infestans [1]) was 98.2%. The zone of inhibition at 2000 µg/mL (Bacillus thuringiensis) was 13 mm, the EC50 (Phytophthora infestans [2]) was 16.4 µg/mL (≈ 59.2 µM) and the zone of inhibition at 2000 µg/mL (Ralstonia solanacearum) was 5.5 mm.
With `O=C1CC[C@@H](C(=O)Oc2ccccc2[N+](=O)[O-])N1` the inhibition at 100 µg/mL (Phytophthora infestans [1]) was 96.3% and the EC50 (Phytophthora infestans [2]) was 8.58 µg/mL (≈ 34.3 µM).
`N#Cc1ccccc1OC(=O)[C@@H]1CCC(=O)N1` showed an inhibition at 100 µg/mL (Phytophthora infestans [1]) of 98.3%, a zone of inhibition at 2000 µg/mL (Bacillus thuringiensis) of 14 mm and an EC50 (Phytophthora infestans [2]) of 9.62 µg/mL (≈ 41.8 µM). The zone of inhibition at 2000 µg/mL (Ralstonia solanacearum) was 7 mm.
Compound `COC(=O)[C@@H]1CCC(=O)N1` has an inhibition at 100 µg/mL (Phytophthora infestans [1]) of 26.1%.
Compound `O=c1c(O)c(-c2ccc(O)c(O)c2)oc2cc(O)cc(O)c12` [QUERCETIN] has a viability at 24 h [7] of 99.5% and an IC50 (BV-2) of 4.3 µM.
Work on `CNC(=O)[C@@H]1CCC(=O)N1` yielded an inhibition at 100 µg/mL (Phytophthora infestans [1]) of 1.17% and a zone of inhibition at 2000 µg/mL (Bacillus thuringiensis) of 12 mm.
For `C=CCOC(=O)[C@@H]1CCC(=O)N1`, the inhibition at 100 µg/mL (Phytophthora infestans [1]) was 84.2% and the zone of inhibition at 2000 µg/mL (Bacillus thuringiensis) was 12 mm.
In the case of `O=C1CC[C@@H](C(=O)Oc2cccc3ccccc23)N1`, the “Ratio EC50” value (Phytophthora infestans [3]) is reported as 7, the inhibition at 100 µg/mL (Phytophthora infestans [1]) is reported as 98.5% and the EC50 (Phytophthora infestans [2]) is reported as 1.21 µg/mL (≈ 4.74 µM).
In the case of `CO/C=C(/C(=O)OC)c1ccccc1Oc1cc(Oc2ccccc2C#N)ncn1` [AZOXYSTROBIN], the inhibition at 100 µg/mL (Phytophthora infestans [1]) is reported as 99.2% and the EC50 (Phytophthora infestans [2]) is reported as 1.98 µg/mL (≈ 4.91 µM).
`C#CCOC(=O)[C@@H]1CCC(=O)N1` gave a zone of inhibition at 2000 µg/mL (Ralstonia solanacearum) of 6 mm.
For `CC(C)NC(=O)[C@@H]1CCC(=O)N1`, the zone of inhibition at 2000 µg/mL (Bacillus cereus) was 5.5 mm and the zone of inhibition at 2000 µg/mL (Bacillus thuringiensis) was 10 mm.
For `C=CCNC(=O)[C@@H]1CCC(=O)N1`, the zone of inhibition at 2000 µg/mL (Bacillus cereus) was 15 mm, the Activity (PC-12) was 14.962% and the inhibition at 100 µg/mL (Phytophthora infestans [1]) was 49.3%. It also gave a zone of inhibition at 2000 µg/mL (Bacillus thuringiensis) of 11.5 mm, a viability at 24 h [7] of 95.4% and an IC50 (BV-2) of 9.1 µM.
`CC(C)(C)NC(=O)[C@@H]1CCC(=O)N1` gave a zone of inhibition at 2000 µg/mL (Bacillus cereus) of 12 mm.
In the case of `O=C1CC[C@@H](C(=O)Nc2ccc([N+](=O)[O-])cc2)N1`, the inhibition at 100 µg/mL (Phytophthora infestans [1]) is reported as 47.5%.
`NC(=O)[C@@H]1CCC(=O)N1` gave an inhibition at 100 µg/mL (Phytophthora infestans [1]) of 13.6%, a zone of inhibition at 2000 µg/mL (Bacillus thuringiensis) of 8 mm and a zone of inhibition at 2000 µg/mL (Ralstonia solanacearum) of 5.5 mm.
For `Cc1ccccc1OC(=O)[C@@H]1CCC(=O)N1`, the inhibition at 100 µg/mL (Phytophthora infestans [1]) was 48.6%.
`C#CCNC(=O)[C@@H]1CCC(=O)N1` showed a zone of inhibition at 2000 µg/mL (Staphylococcus aureus) of 6 mm, a zone of inhibition at 2000 µg/mL (Bacillus thuringiensis) of 9 mm and a viability at 24 h [7] of 89.5%. For the same compound, the IC50 (BV-2) was 6 µM.
With `COC(=O)c1ccccc1NC(=O)[C@@H]1CCC(=O)N1` the zone of inhibition at 2000 µg/mL (Bacillus cereus) was 6 mm, the zone of inhibition at 2000 µg/mL (Staphylococcus aureus) was 6 mm and the zone of inhibition at 2000 µg/mL [4] was 9 mm. For the same compound, the inhibition at 100 µg/mL (Phytophthora infestans [1]) was 2.37% and the zone of inhibition at 2000 µg/mL (Ralstonia solanacearum) was 10 mm.
`CCN(CC)C(=O)[C@@H]1CCC(=O)N1` gave a zone of inhibition at 2000 µg/mL (Bacillus cereus) of 10 mm, a zone of inhibition at 2000 µg/mL [4] of 12 mm and an inhibition at 100 µg/mL (Phytophthora infestans [1]) of 35.8%.
`CC(C)COC(=O)[C@@H]1CCC(=O)N1` gave an inhibition at 100 µg/mL (Phytophthora infestans [1]) of 64.9%.
With `CCCCOC(=O)[C@@H]1CCC(=O)N1` the inhibition at 100 µg/mL (Phytophthora infestans [1]) was 99% and the EC50 (Phytophthora infestans [2]) was 11.2 µg/mL (≈ 60.5 µM).
Compound `O=C1CC[C@@H](C(=O)Oc2ccccc2)N1` has an inhibition at 100 µg/mL (Phytophthora infestans [1]) of 98.3% and an EC50 (Phytophthora infestans [2]) of 19.5 µg/mL (≈ 95.1 µM).
With `NNC(=O)[C@@H]1CCC(=O)N1` the zone of inhibition at 2000 µg/mL (Bacillus thuringiensis) was 14 mm.
